In ChEMBL document CHEMBL1212869, “Anti-HIV and antiplasmodial activity of original flavonoid derivatives” (Bioorg Med Chem, 2010):

Key:
THP-1 = assay: Cytotoxicity against human THP1 cells using propidium iodide staining after 72 hrs by flow cytometry; type: cell-based; conditions: THP-1, 72 h
[1] = system: Human immunodeficiency virus 2; assay: Antiviral activity against HIV2 ROD infected in human MT4 cells assessed as inhibition of virus-induced cytopathic effect after 4 days by MTT assay; type: functional, organism-based; conditions: Human immunodeficiency virus 2, ISOLATE ROD, MT4, 96 h
[2] = Cytotoxicity against human MT4 cells after 4 days by MTT assay; type: cell-based
Outline: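 Uninfected MT-4 cells were run in parallel with the antiviral test under the same conditions: 10⁵ cells/mL, serial compound dilutions from DMSO stocks, 4 days at 37 °C. Viability was read by MTT. CC50 is the concentration that lowers viability of uninfected cells by 50%.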

[3] = system: Human immunodeficiency virus 1; assay: Antiviral activity against HIV1 3B infected in human MT4 cells assessed as inhibition of virus-induced cytopathic effect after 4 days by MTT assay; type: functional, organism-based; conditions: Human immunodeficiency virus 1, 3B, MT4, 96 h
Plasmodium falciparum = assay: Antiplasmodial activity against chloroquine-resistant Plasmodium falciparum W2 infected in human A+ erythrocytes assessed as inhibition of parasite proliferation after 48 hrs; type: functional, organism-based; conditions: W2, 48 h
Outline: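 W2 parasites were cultured in RPMI 1640 with 25 mM HEPES, 25 mM NaHCO3 and 10% A+ human serum at 2.5% hematocrit, at 37 °C under 10% O2/6% CO2/84% N2. After 48 h exposure without medium change, cells were stained with hydroethidine (0.05 mg/mL in PBS, 20 min, dark, 37 °C). Parasitaemia was read by flow cytometry. IC50 came from three independent experiments.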

[4] = Selectivity index, ratio of IC50 for human THP1 cells to IC50 for chloroquine-resistant Plasmodium falciparum W2; type: toxicity, cell-based, THP-1; conditions: read-out: Selectivity Index

Structure (SMILES) | IC50 (THP-1) | IC50 [1] | CC50 at 96 h [2] | IC50 [3] | IC50 (Plasmodium falciparum) | selectivity ratio [4]
CC(=O)Nc1ccc2oc(-c3ccccc3F)cc(=O)c2c1 | > 125 µM | 205 µM | 205 µM | 205 µM | 40 µM | > 3.1
COc1cccc(-c2cc(=O)c3cc(N)ccc3o2)c1 | > 125 µM | 247 µM | 247 µM | 247 µM | 31 µM | > 4
CC(=O)Nc1ccc2oc(-c3ccc(C(F)(F)F)cc3)cc(=O)c2c1 | 10 µM | 330 µM | 330 µM | 330 µM | > 10 µM | –
CC(=O)Nc1ccc(O)c(C(=O)/C=C/c2cccc(F)c2)c1 | 78.6 µM | 30.1 µM | 30.1 µM | 30.1 µM | 15.7 µM | 5
CC(=O)Nc1ccc(O)c(C(=O)/C=C/c2cccc(C(F)(F)F)c2)c1 | 8.4 µM | 32.1 µM | 32.1 µM | 32.1 µM | 11.3 µM | –
COc1cccc(-c2oc3ccc(NC(C)=O)cc3c(=O)c2O)c1 | 50 µM | 33.3 µM | 33.3 µM | 33.3 µM | 50 µM | –
COc1cccc(-c2oc3ccc(N)cc3c(=O)c2OC)c1 | 37 µM | 251 µM | 251 µM | 251 µM | 13 µM | 2.8
COc1ccc(-c2oc3ccc(NC(C)=O)cc3c(=O)c2OC)cc1 | > 50 µM | 369 µM | 369 µM | 369 µM | 21 µM | > 2.4
CC(=O)Nc1ccc2oc(-c3ccc(F)cc3)c(O)c(=O)c2c1 | 26 µM | 34.1 µM | 34.1 µM | 34.1 µM | > 26 µM | –
COc1cccc2c1C(=O)c1c(O)c3c(c(O)c1C2=O)C[C@@](O)(C(=O)CO)C[C@@H]3O[C@H]1C[C@H](N)[C@H](O)[C@H](C)O1 [DOXORUBICIN] | 0.07 µM | – | – | – | – | –
COc1ccc(-c2oc3ccc(N)cc3c(=O)c2O)cc1 | 29 µM | 239 µM | 239 µM | 239 µM | > 29 µM | –
Nc1ccc2oc(-c3cccc(C(F)(F)F)c3)cc(=O)c2c1 | 34 µM | 138 µM | 138 µM | 138 µM | > 34 µM | –
COc1cccc(-c2oc3ccc(NC(C)=O)cc3c(=O)c2OC)c1 | 5 µM | 369 µM | 369 µM | 369 µM | > 5 µM | –
CC(=O)Nc1ccc2oc(-c3cccc(F)c3)c(O)c(=O)c2c1 | 36 µM | 26.5 µM | 26.5 µM | 26.5 µM | > 36 µM | –
CC(=O)Nc1ccc2oc(-c3ccc(F)cc3)cc(=O)c2c1 | 22 µM | 203 µM | 203 µM | 203 µM | > 22 µM | –
CC(=O)Nc1ccc2oc(-c3cccc(C(F)(F)F)c3)cc(=O)c2c1 | 50 µM | 10 µM | 10 µM | 10 µM | 50 µM | –
COc1ccccc1-c1cc(=O)c2cc(NC(C)=O)ccc2o1 | 50 µM | 226 µM | 226 µM | 226 µM | > 50 µM | –
Nc1ccc2oc(-c3ccccc3)c(O)c(=O)c2c1 | 27 µM | 216 µM | 216 µM | 216 µM | > 27 µM | –

Structure (SMILES) | IC50 (THP-1) | IC50 [1] | CC50 at 96 h [2] | IC50 [3] | IC50 (Plasmodium falciparum) | selectivity ratio [4]
CC(=O)Nc1ccc2oc(-c3ccccc3F)c(O)c(=O)c2c1 | 47 µM | 171 µM | 171 µM | 171 µM | > 47 µM | –
CC(=O)Nc1ccc2oc(-c3ccccc3)cc(=O)c2c1 | 97 µM | 184 µM | 184 µM | 184 µM | > 50 µM | –
COc1cccc(-c2cc(=O)c3cc(NC(C)=O)ccc3o2)c1 | 10 µM | > 404 µM | > 404 µM | > 404 µM | > 10 µM | –
Nc1ccc2oc(-c3ccc(F)cc3)cc(=O)c2c1 | 10 µM | 264 µM | 264 µM | 264 µM | > 10 µM | –
COc1ccc(-c2oc3ccc(NC(C)=O)cc3c(=O)c2O)cc1 | 9 µM | 98.7 µM | 98.7 µM | 98.7 µM | > 9 µM | –
Nc1ccc2oc(-c3ccc(F)cc3)c(O)c(=O)c2c1 | 4 µM | 92.6 µM | 92.6 µM | 92.6 µM | > 4 µM | –
CC(=O)Nc1ccc2oc(-c3ccccc3)c(O)c(=O)c2c1 | 36 µM | 64.7 µM | 64.7 µM | 64.7 µM | > 36 µM | –
Nc1ccc2oc(-c3cccc(F)c3)c(O)c(=O)c2c1 | 30 µM | 35.3 µM | 35.3 µM | 35.3 µM | > 30 µM | –
CC(=O)Nc1ccc2oc(-c3ccc(C(F)(F)F)cc3)c(O)c(=O)c2c1 | > 50 µM | 7.3 µM | 7.3 µM | 7.3 µM | > 50 µM | –
Nc1ccc2oc(-c3ccc(C(F)(F)F)cc3)c(O)c(=O)c2c1 | > 125 µM | 3.9 µM | 3.9 µM | 3.9 µM | > 50 µM | –
COc1cccc(-c2oc3ccc(N)cc3c(=O)c2O)c1 | 2 µM | 40.8 µM | 40.8 µM | 40.8 µM | > 2 µM | –
Nc1ccc2oc(-c3ccccc3F)cc(=O)c2c1 | 44 µM | 283 µM | 283 µM | 284 µM | > 44 µM | –
Nc1ccc2oc(-c3ccc(C(F)(F)F)cc3)cc(=O)c2c1 | 1.9 µM | 273 µM | 273 µM | 273 µM | > 1.9 µM | –
Nc1ccc2oc(-c3ccccc3F)c(O)c(=O)c2c1 | 38 µM | 44.5 µM | 44.5 µM | 44.5 µM | > 38 µM | –
COc1ccc(-c2cc(=O)c3cc(NC(C)=O)ccc3o2)cc1 | 74 µM | 226 µM | 226 µM | 226 µM | > 50 µM | –
Nc1ccc2oc(-c3ccccc3)cc(=O)c2c1 [6-AMINOFLAVONE] | 36 µM | 209 µM | 209 µM | 209 µM | > 36 µM | –
CC(=O)Nc1ccc2oc(-c3cccc(C(F)(F)F)c3)c(O)c(=O)c2c1 | 1 µM | 5.7 µM | 5.7 µM | 5.7 µM | > 1 µM | –
Nc1ccc2oc(-c3cccc(C(F)(F)F)c3)c(O)c(=O)c2c1 | 2 µM | 8.1 µM | 8.1 µM | 8.1 µM | > 2 µM | –
